From ChEMBL document CHEMBL1131151, “Novel cyclic compounds as potent phosphodiesterase 4 inhibitors” (J Med Chem, 1998)
pIC50: −log10 of the molar value.

Tests used:
Phosphodiesterase 4 [1] = target: T1, Phosphodiesterase 4 (Homo sapiens, UniProt P27815+Q08499+Q07343+Q08493); assay: Binding affinity at Phosphodiesterase 4 by measuring displacement of (+/-)-[3H]- Rolipram to guinea pig brain membranes.; assay type: tissue-based, Cavia porcellus; details: target entry is the homologue from another species
Outline: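 Guinea pig brain membranes (amount equal to 500 μg brain tissue per sample) incubated with 2 nM (±)-[3H]rolipram (24.7 Ci/mmol).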

Phosphodiesterase 4 [2] = target: T1, Phosphodiesterase 4; assay: Concentration to inhibit 50% of Phosphodiesterase 4 (PDE-4) from guinea pig macrophages; assay type: protein assay, Cavia porcellus; details: target entry is the homologue from another species
Outline: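 Enzyme source: homogenate of guinea pig peritoneal macrophages, Percoll-purified and adherence-selected, from Dunkin Hartley animals pretreated with horse serum. Two-step radioisotopic hydrolysis assay with 1 μM cAMP substrate in 20 mM Tris-HCl pH 8.0, 10 mM MgCl2, 4 mM 2-mercaptoethanol, 0.2 mM EGTA, 0.05 mg/mL BSA.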

Canis familiaris [3] = assay: Emetic effect in dogs at 3 mg/kg intravenous dose, 0 of 4 animals affected; assay type: functional, Canis lupus familiaris
[4] = (§1) Inhibition of tumor necrosis factor alpha (TNF-alpha) release in murine endotoxemia model after peroral administration
Outline: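 Male Balb/c mice, 20–25 g, were dosed orally in 0.25% methylcellulose/0.2% Tween-20 in water 4 h before an ip challenge with E. coli 055:B5 LPS at 30 μg/mouse. ED50 was taken from dose–response curves, n = 6 animals/group.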

PBMC = assay: Inhibition of TNF-alpha release from LPS-stimulated human mononuclear cells; assay type: functional, cell-based
[5] = Inhibition of tumor necrosis factor alpha (TNF-alpha) release in murine endotoxemia model after peroral administration at 30 mg/kg.; assay type: organism-based; parameters: dose 30 mg/kg
Canis familiaris [6] = assay: Emetic effect in dogs at 0.7 mg/kg intravenous dose, 0 of 4 animals affected; assay type: functional, Canis lupus familiaris
Outline: (§2)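 Male and female beagles, 1–2 years old, 8–10 kg, food withheld the morning of testing. Compound in 100% DMSO given as a slow iv bolus into the cephalic vein over 30 s at 0.03 mL/kg. Dogs observed for up to 2 h or until emesis occurred. Usually 4 dogs (2 male, 2 female) per test.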

Canis familiaris [7] = assay: Emetic effect in dogs at 0.01 mg/kg intravenous dose, 1 of 2 animals affected; assay type: functional, Canis lupus familiaris; outline: as §2
Canis familiaris [8] = assay: Emetic effect in dogs at 0.03 mg/kg intravenous dose, 2 of 2 animals affected; assay type: functional, Canis lupus familiaris; outline: as §2
Canis familiaris [9] = assay: Emetic effect in dogs at 0.2 mg/kg intravenous dose, 2 of 2 animals affected; assay type: functional, Canis lupus familiaris; outline: as §2
[10] = as §1; remark: listed apart in the source
Outline: (§3)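 Male Balb/c mice, 20–25 g, dosed orally in 0.25% methylcellulose/0.2% Tween-20 in water 4 h before ip challenge with E. coli 055:B5 LPS at 30 μg/mouse. Serum TNF-α measured by ELISA. ED50 taken from dose–response curves, n = 6 mice/group.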

Canis familiaris [11] = assay: Emetic effect in dogs at 1 mg/kg intravenous dose, 0 of 4 animals affected; assay type: functional, Canis lupus familiaris; outline: as §2
[12] = Inhibition of tumor necrosis factor alpha (TNF-alpha) release in murine endotoxemia model; outline: as §3

SMILES	Ki (Phosphodiesterase 4 [1]) [nM]	IC50 (Phosphodiesterase 4 [2]) [nM]	other results
COc1ccc(C2(Cc3c(Cl)cncc3Cl)C(=O)c3ccccc3C2=O)cc1OC1CCCC1	1700	3000	–
COc1ccc(C2(Cc3ccncc3)C(=O)c3ccc(OC(=O)N4CCC(N5CCCCC5)CC4)cc3C2=O)cc1OC1CCCC1 (stereo unspecified)	20	30	Ratio (Canis familiaris [3]): 0; ED50 [4]: 15 mg/kg
COc1ccc(C2(Cc3ccncc3)C(=O)c3ccc(OCc4ccccc4)cc3C2=O)cc1OC1CCCC1 (single isomer, unassigned; (+)) [listing 1 of 2 here]	–	–	inhibition [5]: 40%
COc1ccc(C2C(=O)c3ccccc3C2=O)cc1OC1CCCC1	> 10000	> 10000	–
COc1ccc(C2CNC(=O)C2)cc1OC1CCCC1 (stereo unspecified) [ROLIPRAM]	–	–	Ratio (Canis familiaris [7]): 1; Ratio (Canis familiaris [8]): 2; Ratio (Canis familiaris [9]): 2; pIC50 (PBMC): 6.30; ED50 [10]: 8 mg/kg
COc1ccc(C2(Cc3ccncc3)C(O)c3ccccc3C2O)cc1OC1CCCC1 (stereo unspecified)	> 10000	> 10000	–
COc1ccc(C2(Cc3ccncc3)Cc3ccccc3C2)cc1OC1CCCC1	1600	750	–
COc1ccc([C@H](Cc2ccncc2)c2ccccc2)cc1OC1CCCC1 [CDP840]	–	–	Ratio (Canis familiaris [11]): 0; ED50 [12]: 25 mg/kg

Now from value to molecule, other results behind:

Ki (Phosphodiesterase 4 [1]) [nM]	IC50 (Phosphodiesterase 4 [2]) [nM]	SMILES	other results
45	100	COc1ccc(C2(Cc3ccncc3)C(=O)c3ccc(O)cc3C2=O)cc1OC1CCCC1 (stereo unspecified)	–
20	6	COc1ccc(C2(Cc3ccncc3)C(=O)c3ccc(OCc4ccccc4)cc3C2=O)cc1OC1CCCC1 (stereo in doubt; (+)-17)	–
10	30	COc1ccc(C2(Cc3ccncc3)C(=O)c3ccccc3C2=O)cc1OC1CCCC1	pIC50 (PBMC): 6.70; inhibition [5]: 0%
20	4	COc1ccc(C2(Cc3ccncc3)C(=O)c3ccc(OCc4ccccc4)cc3C2=O)cc1OC1CCCC1 (single isomer, unassigned; (+)) [listing 2 of 2 here]	Ratio (Canis familiaris [6]): 0; Ratio (Canis familiaris [3]): 0; pIC50 (PBMC): 6.70
60	20	COc1ccc(C2(Cc3ccncc3)Cc3cc(OCc4ccccc4)ccc3C2=O)cc1OC1CCCC1 (stereo unspecified)	–
260	70	COc1ccc(C2(Cc3ccc(O)cc3)C(=O)c3ccccc3C2=O)cc1OC1CCCC1	–
20	50	COc1ccc(C2(Cc3cc[n+]([O-])cc3)C(=O)c3ccccc3C2=O)cc1OC1CCCC1	–
20	12	CCOc1ccc2c(c1)C(=O)C(Cc1ccncc1)(c1ccc(OC)c(OC3CCCC3)c1)C2=O (stereo unspecified)	–
20	30	COc1ccc(C2(Cc3ccncc3)C(=O)c3ccc(OCc4ccccc4)cc3C2=O)cc1OC1CCCC1 (stereo in doubt; (+)-18)	–
2300	500	COc1ccc(C2(Cc3ccccc3)C(=O)c3ccccc3C2=O)cc1OC1CCCC1	–
20	50	COc1ccc(C2(Cc3ccncc3)C(=O)c3ccc(OCC(=O)O)cc3C2=O)cc1OC1CCCC1 (stereo unspecified)	–
60	30	COc1ccc(C2(Cc3ccncc3)C(=O)c3ccc(OC4CCN(C)CC4)cc3C2=O)cc1OC1CCCC1 (stereo unspecified)	–
30	14	COc1ccc(C2(Cc3ccncc3)C(=O)c3ccc(OCc4ccncc4)cc3C2=O)cc1OC1CCCC1 (stereo unspecified)	–
